In ChEMBL document CHEMBL4152188, “Design, synthesis and biological evaluation of C(4) substituted monobactams as antibacterial agents against multidrug-resistant Gram-negative bacteria” (Eur J Med Chem, 2018):
Values after ≈ are worked out from the molar mass of the structure shown.

Legend:
Assay type in all cases: functional
Escherichia coli [1] = test: Antibacterial activity against extended-spectrum beta-lactamase producing Escherichia coli isolate 212648 after 18 hrs by CLSI broth microdilution method; conditions: isolate 212648, 18 h
Escherichia coli [2] = test: Antibacterial activity against Escherichia coli isolate 210737 after 18 hrs by CLSI broth microdilution method; conditions: isolate 210737, 18 h
Escherichia coli [3] = test: Antibacterial activity against extended-spectrum beta-lactamase producing Escherichia coli isolate 208687 after 18 hrs by CLSI broth microdilution method; conditions: isolate 208687, 18 h
Escherichia coli [4] = test: Antibacterial activity against extended-spectrum beta-lactamase producing Escherichia coli isolate 208687 after 18 hrs in presence of BPL by CLSI broth microdilution method; conditions: isolate 208687, 18 h
Procedure, shortened: (§1)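 CLSI broth microdilution against clinical isolates (ESBL E. coli, KPC-2 MDR K. pneumoniae, IMP-4 MDR P. aeruginosa; five per species). Iron limitation: Mueller-Hinton broth supplemented with 16 mg/liter 2,2'-bipyridyl to complex iron and induce iron uptake systems. Read-out: MIC.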

Escherichia coli [5] = test: Antibacterial activity against Escherichia coli isolate 210737 after 18 hrs in presence of BPL by CLSI broth microdilution method; conditions: isolate 210737, 18 h; procedure, shortened: as §1
Escherichia coli [6] = test: Antibacterial activity against extended-spectrum beta-lactamase producing Escherichia coli isolate 212648 after 18 hrs in presence of BPL by CLSI broth microdilution method; conditions: isolate 212648, 18 h; procedure, shortened: as §1
Escherichia coli [7] = test: Antibacterial activity against extended-spectrum beta-lactamase producing Escherichia coli isolate 209285 after 18 hrs by CLSI broth microdilution method; conditions: isolate 209285, 18 h
Escherichia coli [8] = test: Antibacterial activity against extended-spectrum beta-lactamase producing Escherichia coli isolate 209285 after 18 hrs in presence of BPL by CLSI broth microdilution method; conditions: isolate 209285, 18 h; procedure, shortened: as §1
Escherichia coli [9] = test: Antibacterial activity against extended-spectrum beta-lactamase producing Escherichia coli isolate 106342 after 18 hrs by CLSI broth microdilution method; conditions: isolate 106342, 18 h
Escherichia coli [10] = test: Antibacterial activity against extended-spectrum beta-lactamase producing Escherichia coli isolate 106342 after 18 hrs in presence of BPL by CLSI broth microdilution method; conditions: isolate 106342, 18 h; procedure, shortened: as §1
Escherichia coli [11] = test: Selectivity index, ratio of MIC for against extended-spectrum beta-lactamase producing Escherichia coli isolate 106342 to MIC for extended-spectrum beta-lactamase producing Escherichia coli isolate 106342 in presence of BPL
Klebsiella pneumoniae [12] = test: Antibacterial activity against KPC-2 producing Klebsiella pneumoniae isolate 212423 after 18 hrs by CLSI broth microdilution method; conditions: isolate 212423, 18 h
Klebsiella pneumoniae [13] = test: Antibacterial activity against KPC-2 producing Klebsiella pneumoniae isolate 212423 after 18 hrs in presence of BPL by CLSI broth microdilution method; conditions: isolate 212423, 18 h; procedure, shortened: as §1
Klebsiella pneumoniae [14] = test: Antibacterial activity against KPC-2 producing Klebsiella pneumoniae isolate 209632 after 18 hrs by CLSI broth microdilution method; conditions: isolate 209632, 18 h
Klebsiella pneumoniae [15] = test: Antibacterial activity against KPC-2 producing Klebsiella pneumoniae isolate 209632 after 18 hrs in presence of BPL by CLSI broth microdilution method; conditions: isolate 209632, 18 h; procedure, shortened: as §1
Klebsiella pneumoniae [16] = test: Antibacterial activity against KPC-2 producing Klebsiella pneumoniae isolate 209735 after 18 hrs by CLSI broth microdilution method; conditions: isolate 209735, 18 h
Klebsiella pneumoniae [17] = test: Antibacterial activity against KPC-2 producing Klebsiella pneumoniae isolate 209735 after 18 hrs in presence of BPL by CLSI broth microdilution method; conditions: isolate 209735, 18 h; procedure, shortened: as §1
Klebsiella pneumoniae [18] = test: Antibacterial activity against KPC-2 producing Klebsiella pneumoniae isolate 212232 after 18 hrs by CLSI broth microdilution method; conditions: isolate 212232, 18 h
Klebsiella pneumoniae [19] = test: Antibacterial activity against KPC-2 producing Klebsiella pneumoniae isolate 212232 after 18 hrs in presence of BPL by CLSI broth microdilution method; conditions: isolate 212232, 18 h; procedure, shortened: as §1
Klebsiella pneumoniae [20] = test: Antibacterial activity against KPC-2 producing Klebsiella pneumoniae isolate 212229 after 18 hrs by CLSI broth microdilution method; conditions: isolate 212229, 18 h
Klebsiella pneumoniae [21] = test: Antibacterial activity against KPC-2 producing Klebsiella pneumoniae isolate 212229 after 18 hrs in presence of BPL by CLSI broth microdilution method; conditions: isolate 212229, 18 h; procedure, shortened: as §1
Pseudomonas aeruginosa [22] = test: Antibacterial activity against IMP-4 producing Pseudomonas aeruginosa isolate 212886 after 18 hrs by CLSI broth microdilution method; conditions: isolate 212886, 18 h
Pseudomonas aeruginosa [23] = test: Antibacterial activity against IMP-4 producing Pseudomonas aeruginosa isolate 212886 after 18 hrs in presence of BPL by CLSI broth microdilution method; conditions: isolate 212886, 18 h; procedure, shortened: as §1
Pseudomonas aeruginosa [24] = test: Selectivity index, ratio of MIC for against IMP-4 producing Pseudomonas aeruginosa isolate 212886 to MIC for against IMP-4 producing Pseudomonas aeruginosa isolate 212886 in presence of BPL
Pseudomonas aeruginosa [25] = test: Antibacterial activity against IMP-4 producing Pseudomonas aeruginosa isolate 209471 after 18 hrs by CLSI broth microdilution method; conditions: isolate 209471, 18 h
Pseudomonas aeruginosa [26] = test: Antibacterial activity against IMP-4 producing Pseudomonas aeruginosa isolate 209471 after 18 hrs in presence of BPL by CLSI broth microdilution method; conditions: isolate 209471, 18 h; procedure, shortened: as §1
Pseudomonas aeruginosa [27] = test: Selectivity index, ratio of MIC for against IMP-4 producing Pseudomonas aeruginosa isolate 209471 to MIC for against IMP-4 producing Pseudomonas aeruginosa isolate 209471 in presence of BPL
Pseudomonas aeruginosa [28] = test: Antibacterial activity against IMP-4 producing Pseudomonas aeruginosa isolate 208247 after 18 hrs by CLSI broth microdilution method; conditions: isolate 208247, 18 h
Pseudomonas aeruginosa [29] = test: Antibacterial activity against IMP-4 producing Pseudomonas aeruginosa isolate 208247 after 18 hrs in presence of BPL by CLSI broth microdilution method; conditions: isolate 208247, 18 h; procedure, shortened: as §1
Pseudomonas aeruginosa [30] = test: Selectivity index, ratio of MIC for against IMP-4 producing Pseudomonas aeruginosa isolate 208247 to MIC for against IMP-4 producing Pseudomonas aeruginosa isolate 208247 in presence of BPL
Pseudomonas aeruginosa [31] = test: Antibacterial activity against IMP-4 producing Pseudomonas aeruginosa isolate 209321 after 18 hrs by CLSI broth microdilution method; conditions: isolate 209321, 18 h
Pseudomonas aeruginosa [32] = test: Antibacterial activity against IMP-4 producing Pseudomonas aeruginosa isolate 209321 after 18 hrs in presence of BPL by CLSI broth microdilution method; conditions: isolate 209321, 18 h; procedure, shortened: as §1
Pseudomonas aeruginosa [33] = test: Selectivity index, ratio of MIC for against IMP-4 producing Pseudomonas aeruginosa isolate 209321 to MIC for against IMP-4 producing Pseudomonas aeruginosa isolate 209321 in presence of BPL
Pseudomonas aeruginosa [34] = test: Antibacterial activity against IMP-4 producing Pseudomonas aeruginosa isolate 207272 after 18 hrs by CLSI broth microdilution method; conditions: isolate 207272, 18 h
Pseudomonas aeruginosa [35] = test: Antibacterial activity against IMP-4 producing Pseudomonas aeruginosa isolate 207272 after 18 hrs in presence of BPL by CLSI broth microdilution method; conditions: isolate 207272, 18 h; procedure, shortened: as §1
Pseudomonas aeruginosa [36] = test: Selectivity index, ratio of MIC for against IMP-4 producing Pseudomonas aeruginosa isolate 207272 to MIC for against IMP-4 producing Pseudomonas aeruginosa isolate 207272 in presence of BPL

C#CC1[C@H](NC(=O)/C(=N\OC(c2cc(=O)c(O)cn2O)C(C)C)c2csc(N)n2)C(=O)N1S(=O)(=O)O (stereo partly specified) showed an MIC (Escherichia coli [1]) of over 64 µg/mL, an MIC (Escherichia coli [2]) of over 64 µg/mL and an MIC (Escherichia coli [3]) of over 64 µg/mL. The MIC (Escherichia coli [4]) was over 64 µg/mL, the MIC (Escherichia coli [5]) was over 64 µg/mL and the MIC (Escherichia coli [6]) was over 64 µg/mL. The MIC (Escherichia coli [7]) was over 64 µg/mL, the MIC (Escherichia coli [8]) was over 64 µg/mL and the MIC (Escherichia coli [9]) was 64 µg/mL (≈ 118 µM). For the same compound, the MIC (Escherichia coli [10]) was 64 µg/mL, the “Selectivity Index” value (Escherichia coli [11]) was 1 and the MIC (Klebsiella pneumoniae [12]) was over 64 µg/mL. For the same compound, the MIC (Klebsiella pneumoniae [13]) was over 64 µg/mL, the MIC (Klebsiella pneumoniae [14]) was over 64 µg/mL and the MIC (Klebsiella pneumoniae [15]) was over 64 µg/mL. It also gave an MIC (Klebsiella pneumoniae [16]) of over 64 µg/mL, an MIC (Klebsiella pneumoniae [17]) of over 64 µg/mL and an MIC (Klebsiella pneumoniae [18]) of over 64 µg/mL. The MIC (Klebsiella pneumoniae [19]) was over 64 µg/mL, the MIC (Klebsiella pneumoniae [20]) was over 64 µg/mL and the MIC (Klebsiella pneumoniae [21]) was over 64 µg/mL. The MIC (Pseudomonas aeruginosa [22]) was over 64 µg/mL, the MIC (Pseudomonas aeruginosa [23]) was over 64 µg/mL and the “Selectivity Index” value (Pseudomonas aeruginosa [24]) was 1 - 2. For the same compound, the MIC (Pseudomonas aeruginosa [25]) was over 64 µg/mL, the MIC (Pseudomonas aeruginosa [26]) was over 64 µg/mL and the “Selectivity Index” value (Pseudomonas aeruginosa [27]) was 1 - 2. The MIC (Pseudomonas aeruginosa [28]) was 64 µg/mL (≈ 118 µM), the MIC (Pseudomonas aeruginosa [29]) was 32 µg/mL and the “Selectivity Index” value (Pseudomonas aeruginosa [30]) was 2. The MIC (Pseudomonas aeruginosa [31]) was 64 µg/mL (≈ 118 µM), the MIC (Pseudomonas aeruginosa [32]) was 64 µg/mL and the “Selectivity Index” value (Pseudomonas aeruginosa [33]) was 1. The MIC (Pseudomonas aeruginosa [34]) was over 64 µg/mL, the MIC (Pseudomonas aeruginosa [35]) was over 64 µg/mL and the “Selectivity Index” value (Pseudomonas aeruginosa [36]) was 1 - 2.
